Laboratory results taken from ChEMBL document CHEMBL1157263, “Cytotoxic diacetylenic spiroketal enol ethers from Plagius flosculosus” (J Nat Prod, 2006).

Experiments:
Type in all cases: functional, cell-based
[1] = system: HL-60; assay: Cytotoxicity against human HL60 after 20 hrs by WST1 assay; settings: HL-60, 20 h
Summary of the method: (§1)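 WST-1 cell viability read-out after 2.5, 20 and 72 h exposure; compounds tested over 0.5 to 80 µM. Cells: CD4+ Jurkat T-cells (ATCC TIB-152), Bcl-2-transfected Jurkat, and HL-60 (ATCC CCL-240). Maximal standard deviation 10% (absolute).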

[2] = system: HL-60; assay: Induction of apoptosis in human HL60 cells by FACS
Summary of the method: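 HL-60 cells (10^6 per sample) exposed 24 h, washed in cold PBS with 1% bovine calf serum and spun at 200g, 4 °C. Staining with annexin V-FITC (2 µg/mL) in HEPES binding buffer, pH 7.4, 10 min on ice in the dark, then 1 µg PI per tube. Flow cytometry within 20 min; annexin V-FITC-positive cells in the gated population scored apoptotic. Taxol 500 nM positive control, untreated negative control.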

[3] = system: Jurkat; assay: Cytotoxicity against human Jurkat T cells after 20 hrs by WST1 assay; summary of the method: as §1
[4] = system: Jurkat; assay: Cytotoxicity against human Jurkat T cells overexpressing Bcl2 after 20 hrs by WST1 assay; summary of the method: as §1

CC#CC#C/C=C1/C=C[C@]2(OC=CC2OC(C)=O)O1 (stereo partly drawn)
IC50 [1]: 4.2 µM
Activity [2]: Dose-dependent effect
IC50 [3]: 4.1 µM
IC50 [4]: 5.2 µM

CC#CC#C/C=C1\C=C[C@]2(OC=CC2OC(C)=O)O1 (stereo partly drawn)
IC50 [1]: 4 µM
Activity [2]: Dose-dependent effect
IC50 [3]: 6.4 µM
IC50 [4]: 6.9 µM

CC#CC#C/C=C1/O[C@@]2(OC=C[C@H]2OC(C)=O)[C@@H](O)[C@@H]1Cl [FLOSCULIN A]
IC50 [1]: 18.9 µM
IC50 [3]: 13.2 µM
IC50 [4]: 19.1 µM

CC#CC#C/C=C1\C=C[C@@]2(CCCO2)O1
IC50 [1]: 16.2 µM
IC50 [3]: 11.2 µM
IC50 [4]: 14.1 µM

CC#CC#C/C=C1\C=CC2(CCC(OC)O2)O1 (racemic) [FLOSCULIN B]
IC50 [1]: 18.3 µM
IC50 [3]: 15.2 µM
IC50 [4]: 19.2 µM

CC#CC#C/C=C1\C=C[C@@]2(CC=CO2)O1
IC50 [1]: 6.1 µM
IC50 [3]: 4.7 µM
IC50 [4]: 8.4 µM

CC#CC#C/C=C1/C=C[C@@]2(CC=CO2)O1
IC50 [1]: 5.6 µM
IC50 [3]: 3.8 µM
IC50 [4]: 7.2 µM

CC#CC#C/C=C1/C=CC2(CCC(OC)O2)O1 (racemic) [FLOSCULIN C]
IC50 [1]: 16.7 µM
IC50 [3]: 10.8 µM
IC50 [4]: 16.9 µM

C=C1C(=O)O[C@@H]2C[C@@H](C)[C@@H]3C=CC(=O)[C@@]3(C)[C@@H](O)[C@H]12 [HELENALIN]
IC50 [1]: 0.7 µM
IC50 [3]: 0.46 µM
